Assay results published in ChEMBL document CHEMBL2040725, “In vitro and in vivo biological evaluation of new 4,5-disubstituted 1,2,3-triazoles as cis-constrained analogs of combretastatin A4” (Eur J Med Chem, 2012).
Calls of active or inactive are those of the source. The calls are words filed in the database; no cut-off is given here.

Legend:
[1] = Antivascular activity against human EAhy926 cells assessed as the minimum concentration required to elicit rounding up of cells after 2 hrs by microscopic analysis; assay type: functional, EA.hy 926
In short: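 EAhy 926 cells (HUVEC fused with A549) grown in DMEM with 10% FBS, 2 mM L-glutamine and antibiotics. Top concentration 100 µM, then two-fold serial dilutions. Wells photographed at 100× and 200×. Value = lowest concentration rounding up >15% of cells per field; 1% DMSO control.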

[2] = Inhibition of tubulin polymerization preincubated for 45 mins before GTP addition measured after 2 hrs by DAPI-based fluorescenct assay
In short: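 Tubulin (97% pure, 1 mg/ml final) in PME buffer (100 mM PIPES, MgSO₄, 2 mM EGTA) with 10 µM DAPI. Compounds from 30 µM in 3-fold decrements, triplicate wells, colchicine as full-inhibition control. 45 min preincubation at room temperature, then 1 mM GTP added and held 2 h at 37 °C. Fluorescence read at ex 360/em 450 nm. Percent inhibition taken relative to colchicine; IC50 = 50% inhibition.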

[3] = Toxicity in mouse ip dosed BALB/cJRj mouse allografted with mouse Colon 26 cells compound administered on days 3-7 and 10-14 post implantation relative to control; assay type: organism-based; settings: in vivo
In short: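 Female BALB/cJRj mice (~18 g) with bilateral subcutaneous axillary Colon 26 fragments (30-60 mg) implanted on day 0; 5 mice/group. Daily fresh doses in saline with 5% DMSO and 5% polysorbate 80, given ip on days 3-7 and 10-14; solvent-treated controls. Mice weighed daily and checked for clinical toxicity signs; tumours measured daily by caliper.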

Colon 26 [4] = assay: Antitumor activity against mouse Colon 26 cells allografted in BALB/cJRj mouse assessed as reduction in tumor volume at 100 mg/kg, ip administered on days 3-7 and 10-14 post implantation relative to control; assay type: functional; set-up: scale not given: the % may be the effect or the level left; settings: route intraperitoneal
In short: (§1)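 Female BALB/cJRj mice (about 18 g), 5 per group. Colon 26 tumor fragments (30-60 mg) implanted s.c. bilaterally in the axilla on day 0. Dosing i.p. on days 3-7 and 10-14 in saline with 5% DMSO and 5% polysorbate 80, 0.2 ml. Tumors measured daily by caliper, volume = length × width² × 0.5. %T/C = median treated/control, taken when control tumors reached 1500 mm³. T-C growth delay also recorded.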

Colon 26 [5] = assay: Antitumor activity against mouse Colon 26 cells allografted in BALB/cJRj mouse assessed as tumor growth delay time at 100 mg/kg, ip administered on days 3-7 and 10-14 post implantation relative to control; assay type: functional; settings: route intraperitoneal; in short: as §1
EA.hy 926 = assay: Antivascular activity against human EAhy926 cells assessed as rounding up of cells at 1 uM after 2 hrs by microscopic analysis; assay type: functional, cell-based
B16 = assay: Cytotoxicity against mouse B16 cells assessed as cell viability after 48 hrs by MTT assay; assay type: functional, cell-based; settings: B16, 48 h
In short: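 Murine B16 melanoma cells in DMEM with 10% FBS, 2 mM L-glutamine and antibiotics, 37 °C, 5% CO₂. Incubated 48 h, then MTT read at 562 nm with background subtraction. IC50 from concentration-response curves.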

Colon 26 [6] = assay: Antitumor activity against mouse Colon 26 cells allografted in BALB/cJRj mouse assessed as reduction in tumor volume at 150 mg/kg, ip administered on days 3-7 and 10-14 post implantation relative to control; assay type: functional; set-up: scale not given: the % may be the effect or the level left; settings: route intraperitoneal; in short: as §1
Colon 26 [7] = assay: Antitumor activity against mouse Colon 26 cells allografted in BALB/cJRj mouse assessed as tumor growth delay time at 150 mg/kg, ip administered on days 3-7 and 10-14 post implantation relative to control; assay type: functional; settings: route intraperitoneal; in short: as §1

| SMILES | Activity [1] [µM] | IC50 [2] [µM] | MTD [3] [mg/kg] | Activity (Colon 26 [4]) [%] | Time (Colon 26 [5]) [days] | Activity (EA.hy 926) | IC50 (B16) [µM] | Activity (Colon 26 [6]) [%] | Time (Colon 26 [7]) [days] |
| --- | --- | --- | --- | --- | --- | --- | --- | --- | --- |
| COc1ccc(-c2nn[nH]c2Cc2cc(OC)c(OC)c(OC)c2)cc1O | 0.13 | 1.2 | 100 | 60 | 2.7 | Active | 1.6 | – | – |
| COc1ccc(-c2nn[nH]c2Cc2cc(OC)c(OC)c(OC)c2)cc1N | 0.2 | 1.8 | – | – | – | – | 14.8 | – | – |
| COc1ccc(/C=C(/Cc2cc(OC)c(OC)c(OC)c2)[N+](=O)[O-])cc1F | 0.8 | 1.6 | – | – | – | – | 2.9 | – | – |
| COc1cc(/C=C(/Cc2cc(OC)c(OC)c(OC)c2)[N+](=O)[O-])ccc1O | 6.3 | > 30 | – | – | – | – | 2.6 | – | – |
| COc1cc(-c2nn[nH]c2Cc2cc(OC)c(OC)c(OC)c2)ccc1O | >100 | > 30 | – | – | – | – | > 100 | – | – |
| COc1ccc(Cc2[nH]nnc2-c2cc(OC)c(OC)c(OC)c2)cc1O | 0.6 | 1.7 | – | – | – | – | 22.9 | – | – |
| COc1cc(Cc2[nH]nnc2-c2ccc(Cl)cc2Cl)cc(OC)c1OC | >100 | > 30 | – | – | – | – | 41.7 | – | – |
| COc1cc(-c2nn[nH]c2Cc2c[nH]c3ccccc23)cc(OC)c1OC | 50 | > 30 | – | – | – | – | 10.7 | – | – |
| COc1ccc(/C=C(/Cc2cc(OC)c(OC)c(OC)c2)[N+](=O)[O-])cc1[N+](=O)[O-] | 3 | 8.9 | – | – | – | – | 3.5 | – | – |
| COc1cc(C/C(=C/c2ccc3c(c2)OCO3)[N+](=O)[O-])cc(OC)c1OC | 0.4 | 10.5 | – | – | – | – | 3 | – | – |
| COc1cc(C/C(=C/c2ccc(Cl)cc2Cl)[N+](=O)[O-])cc(OC)c1OC | 3.1 | 21.9 | – | – | – | – | 2.6 | – | – |
| COc1cc(C/C(=C/c2ccc(Cl)c(Cl)c2)[N+](=O)[O-])cc(OC)c1OC | 3.1 | 15.5 | – | – | – | – | 4.6 | – | – |
| COc1cc(Cc2[nH]nnc2-c2ccc3c(c2)OCO3)cc(OC)c1OC | 25 | > 30 | – | – | – | – | 38 | – | – |
| COc1cc(/C=C(/Cc2cc(OC)c(OC)c(OC)c2)[N+](=O)[O-])cc(OC)c1OC | 6.3 | 22.4 | – | – | – | – | 3.3 | – | – |
| COc1ccc(-c2nn[nH]c2Cc2cc(OC)c(OC)c(OC)c2)cc1F | 2.5 | 12 | – | – | – | – | 31 | – | – |
| COc1ccc(-c2nn[nH]c2Cc2cc(OC)c(OC)c(OC)c2)cc1[N+](=O)[O-] | 25 | > 30 | – | – | – | – | 50.1 | – | – |
| COc1cc(/C=C(/Cc2c[nH]c3ccccc23)[N+](=O)[O-])cc(OC)c1OC | 1.6 | 5.2 | – | – | – | – | 5.5 | – | – |
| COc1cc(/C=C(/Cc2cc(OC)c(OC)c(OC)c2)[N+](=O)[O-])cc(OC)c1O | 12.5 | 23.4 | – | – | – | – | 3.2 | – | – |
| COc1ccc(/C=C(/Cc2cc(OC)c(OC)c(OC)c2)[N+](=O)[O-])cc1O | 0.2 | 0.9 | 150 | – | – | – | 4 | 52 | 2 |
| COc1ccc(/C=C\c2cc(OC)c(OC)c(OC)c2)cc1O [COMBRETASTATIN A4] | 0.006 | 0.3 | – | – | – | – | 0.003 | – | – |
| COc1ccc(C/C(=C/c2cc(OC)c(OC)c(OC)c2)[N+](=O)[O-])cc1O | 0.6 | 0.9 | – | – | – | – | 2.9 | – | – |
